Test results: ChEMBL document CHEMBL1137987, “O-alkoxyamidine prodrugs of furamidine: in vitro transport and microsomal metabolism as indicators of in vivo efficacy in a mouse model of Trypanosoma brucei rhodesiense infection” (J Med Chem, 2004)

Columns and labels:
[1] = test system: Trypanosoma brucei rhodesiense; assay: In vitro inhibitory activity against Trypanosoma brucei rhodesiense evaluated in vitro
Mus musculus [2] = assay: In vivo effect (cures) determined by number of mice that survived (1) and are parasite free (4) for 60 days upon oral dose, observed in STIB900 mouse model
Mus musculus [3] = assay: In vivo effect on average days of survival was measured upon oral dose at 400 mg/kg in STIB900 mouse model; format: functional
In short: (§1)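 Mice infected with T. b. rhodesiense STIB900 got four daily doses: intraperitoneal for the parent amidine (4 × 10 mg/kg), oral for the prodrugs (4 × 25, 4 × 50 or 4 × 100 mg/kg/day). Read-out is mean days of survival per group, followed to 60 days.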

[4] = Half-life in human liver microsomes was determined; format: ADME, Microsome
In short: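 Substrate at 10 µM final (from 5 mM methanol stocks) in 100 mM potassium phosphate pH 7.4 with 0.2 mg/mL pooled human liver microsomes. Preincubated 5 min, then started with 1 mM NADPH. Samples taken at 0–90 min, quenched with acetonitrile on ice, centrifuged, and supernatant analysed by HPLC-UV or LC-MS. Half-life from substrate loss.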

Caco-2 [5] = assay: Apparent permeability determined across the Caco-2 cell monolayers in both basolateral (BL) to apical (AP) directions; format: functional, cell-based; conditions: Homo sapiens
Mus musculus [6] = assay: In vivo effect (cures) determined by number of mice that survived (4) and are parasite free (4) for 60 days upon oral dose, observed in STIB900 mouse model
Mus musculus [7] = assay: In vivo effect (cures) determined by number of mice that survived (2) and are parasite free (4) for 60 days upon oral dose, observed in STIB900 mouse model
Caco-2 [8] = assay: Apparent permeability determined across the Caco-2 cell monolayers in both apical (AP) to basolateral (BL) directions; format: functional, cell-based; conditions: Homo sapiens
Mus musculus [9] = assay: In vivo effect on average days of survival was measured upon oral dose at 200 mg/kg in STIB900 mouse model; format: functional
In short: as §1

Mus musculus [10] = assay: In vivo effect on average days of survival was measured upon oral dose at 100 mg/kg in STIB900 mouse model; format: functional
In short: as §1

Mus musculus [11] = assay: In vivo effect on average days of survival was measured upon intraperitoneal dose at 40 mg/kg in STIB900 mouse model; format: functional
In short: as §1

Mus musculus [12] = assay: In vivo effect (cures) determined by number of mice that survived (0) and are parasite free (8) for 60 days upon intraperitoneal dose, observed in STIB900 mouse model; format: functional
In short: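 T. b. rhodesiense STIB900 acute infection in mice, 4 mice per group (8 in one group). Four daily doses (4 × mg/kg/day); the parent amidine was given intraperitoneally and the prodrugs orally. A cure is a mouse surviving and parasite-free at 60 days, reported as cured/treated.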

Compound	IC50 [1] [µM]	Dose (Mus musculus [2]) [mg/kg]	Survival days (Mus musculus [3])	half-life [4] [min]	Papp (Caco-2 [5])	Dose (Mus musculus [6]) [mg/kg]	Dose (Mus musculus [7]) [mg/kg]	Papp (Caco-2 [8])	Survival days (Mus musculus [9])	Survival days (Mus musculus [10])	Survival days (Mus musculus [11])	Dose (Mus musculus [12]) [mg/kg]
CCCONC(=N)c1ccc(-c2ccc(-c3ccc(C(=N)NOCCC)cc3)o2)cc1	0.472	400	>47.5	60	–	–	–	–	–	–	–	–
CCCCONC(=N)c1ccc(-c2ccc(-c3ccc(C(=N)NOCCCC)cc3)o2)cc1	1.9	–	9	–	–	–	–	–	–	–	–	–
CCCCCCONC(=N)c1ccc(-c2ccc(-c3ccc(C(=N)NOCCCCCC)cc3)o2)cc1	5.7	–	6	–	–	–	–	–	–	–	–	–
N=C(NO)c1ccc(-c2ccc(-c3ccc(/C(N)=N\O)cc3)o2)cc1	66.4	–	50	–	–	–	–	–	–	–	–	–
CONC(=N)c1ccc(-c2ccc(-c3ccc(C(=N)NOC)cc3)o2)cc1 [PAFURAMIDINE]	14.6	100	>60	4.16	3.75e-05	400	200	6.04e-05	>60	>60	–	–
N=C(N)c1ccc(-c2ccc(-c3ccc(C(=N)N)cc3)o2)cc1 [FURAMIDINE]	0.0045	–	–	–	8.5e-07	–	–	3.8e-07	–	–	>46	40
CC(C)ONC(=N)c1ccc(-c2ccc(-c3ccc(C(=N)NOC(C)C)cc3)o2)cc1	12.6	–	48	–	–	–	400	–	–	–	–	–
CCONC(=N)c1ccc(-c2ccc(-c3ccc(C(=N)NOCC)cc3)o2)cc1	0.645	–	>60	32	3.7e-06	400	–	5.9e-06	–	32	–	–
